From ChEMBL document CHEMBL1154883, “Synthesis of highly functionalized barbituric acids and study of their interactions with p-glycoprotein and Mg2+--potential candidates for multi drug resistance modulation” (Eur J Med Chem, 2010)

Key:
DC3F/ADR [1] = assay: Binding affinity to p-glycoprotein in chinese hamster DC3F/ADR cells assessed as increase in basal activity at 5 uM after 30 mins by spectrophotometric method relative to control; format: cell-based; details: Cricetulus griseus
How it was run: (§1)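 P-gp membrane vesicles from resistant DC-3F/ADX cells; basal MgATP hydrolysis tracked by PK/LDH-coupled NADH depletion (PEP, NADH) at 340 nm, with non-specific ATPase inhibitor in basal wells. Plate preincubated 30 min at 37 °C; vesicles 5 min, compound 5 min, then MgATP 20 min at 37 °C; read, re-read after 20 min. Triplicate; ≥30% basal change taken as interaction.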

DC3F/ADR [2] = assay: Binding affinity to p-glycoprotein in chinese hamster DC3F/ADR cells assessed as increase in basal activity at 0.5 uM after 30 mins by spectrophotometric method relative to control; format: cell-based; details: Cricetulus griseus; how it was run: as §1
DC3F/ADR [3] = assay: Binding affinity to p-glycoprotein in chinese hamster DC3F/ADR cells assessed as increase in basal activity at 0.05 uM after 30 mins by spectrophotometric method relative to control; format: cell-based; details: Cricetulus griseus; how it was run: as §1
[4] = Binding affinity to Mg2+ ion in HEPES buffer at pH 7.2; format: physicochemical

Q: For `CN1C(=O)C(=CNc2cccc(N)n2)C(=O)N(C)C1=O`, which Activity (DC3F/ADR [1]) is on record?
A: 92%

Q: What about the Activity (DC3F/ADR [2]) of the same molecule?
A: 81%

Q: And the Activity (DC3F/ADR [3])?
A: 44%

Q: What about the Ka [4] of the same molecule?
A: 2.57 ×10⁵ /M

Q: Which results are given for `COc1ccccc1NC=C1C(=O)N(C)C(=O)N(C)C1=O`?
A: Activity (DC3F/ADR [1]): 123%; Activity (DC3F/ADR [2]): 95%; Activity (DC3F/ADR [3]): 53%; Ka [4]: 5.79 ×10⁵ /M

Q: Which Activity (DC3F/ADR [1]) does the source give for `CN1C(=O)C(=CNCc2ccccn2)C(=O)N(C)C1=O` here?
A: 98%

Q: And the Activity (DC3F/ADR [2])?
A: 75%

Q: What about the Activity (DC3F/ADR [3]) of the same molecule?
A: 63%

Q: What about the Ka [4] of the same molecule?
A: 3.2 ×10⁵ /M

Q: Which results are given for `CN1C(=O)C(=C(NNC(=C2C(=O)N(C)C(=O)N(C)C2=O)c2ccccc2)c2ccccc2)C(=O)N(C)C1=O`?
A: Activity (DC3F/ADR [1]): 166%; Activity (DC3F/ADR [2]): 100%; Activity (DC3F/ADR [3]): 66%; Ka [4]: 1.11 ×10⁶ /M

Q: Which Activity (DC3F/ADR [1]) does the source give for `CN1C(=O)C(=CNNc2ccccc2)C(=O)N(C)C1=O` here?
A: 168%

Q: What about the Activity (DC3F/ADR [2]) of the same molecule?
A: 97%

Q: What about the Activity (DC3F/ADR [3]) of the same molecule?
A: 57%

Q: What about the Ka [4] of the same molecule?
A: 1.53 ×10⁷ /M

Q: Which results are given for `CN1C(=O)C(=C(Nc2ccccc2N)c2ccccc2)C(=O)N(C)C1=O`?
A: Activity (DC3F/ADR [1]): 135%; Activity (DC3F/ADR [2]): 144%; Activity (DC3F/ADR [3]): 42%; Ka [4]: 2.41 ×10⁴ /M

Q: Which results are given for `CN1C(=O)C(=CNc2ccccc2[N+](=O)[O-])C(=O)N(C)C1=O`?
A: Activity (DC3F/ADR [1]): 141%; Activity (DC3F/ADR [2]): 99%; Activity (DC3F/ADR [3]): 51%; Ka [4]: 1.4 ×10⁵ /M

Q: Which results are given for `CN1C(=O)C(=C(/C=C/c2ccccc2)NNC(/C=C/c2ccccc2)=C2C(=O)N(C)C(=O)N(C)C2=O)C(=O)N(C)C1=O`?
A: Activity (DC3F/ADR [1]): 200%; Activity (DC3F/ADR [2]): 69%; Activity (DC3F/ADR [3]): 33%; Ka [4]: 4.82 ×10⁵ /M

Q: With `CN1C(=O)C(=CNc2ccccc2C(=O)O)C(=O)N(C)C1=O` as the molecule, how does the Activity (DC3F/ADR [1]) read?
A: 100%

Q: What about the Activity (DC3F/ADR [2]) of the same molecule?
A: 83%

Q: And the Activity (DC3F/ADR [3])?
A: 35%

Q: And the Ka [4]?
A: 3.6 ×10⁶ /M

Q: Which Activity (DC3F/ADR [1]) does the source give for `CN1C(=O)C(=CNCCNC=C2C(=O)N(C)C(=O)N(C)C2=O)C(=O)N(C)C1=O` here?
A: 134%

Q: And the Activity (DC3F/ADR [2])?
A: 71%

Q: What about the Activity (DC3F/ADR [3]) of the same molecule?
A: 66%

Q: And the Ka [4]?
A: 8.68 ×10⁵ /M

Q: With `CN1C(=O)C(=CNc2ccccc2N)C(=O)N(C)C1=O` as the molecule, how does the Activity (DC3F/ADR [1]) read?
A: 166%

Q: And the Activity (DC3F/ADR [2])?
A: 102%

Q: What about the Activity (DC3F/ADR [3]) of the same molecule?
A: 33%

Q: What about the Ka [4] of the same molecule?
A: 7.06 ×10⁵ /M

Q: Which results are given for `CN1C(=O)C(=CNc2ccccc2O)C(=O)N(C)C1=O`?
A: Activity (DC3F/ADR [1]): 95%; Activity (DC3F/ADR [2]): 114%; Activity (DC3F/ADR [3]): 42%; Ka [4]: 5.76 ×10⁵ /M

Q: For `CN1C(=O)C(=CNc2cc(C(=O)O)ccc2C(=O)O)C(=O)N(C)C1=O`, which Activity (DC3F/ADR [1]) is on record?
A: 146%

Q: What about the Activity (DC3F/ADR [2]) of the same molecule?
A: 80%

Q: What about the Activity (DC3F/ADR [3]) of the same molecule?
A: 57%

Q: What about the Ka [4] of the same molecule?
A: 7.46 ×10⁵ /M

Q: With `CN1C(=O)C(=C(/C=C/c2ccccc2)NCCNC(/C=C/c2ccccc2)=C2C(=O)N(C)C(=O)N(C)C2=O)C(=O)N(C)C1=O` as the molecule, how does the Activity (DC3F/ADR [1]) read?
A: 66%

Q: What about the Activity (DC3F/ADR [2]) of the same molecule?
A: 166%

Q: What about the Activity (DC3F/ADR [3]) of the same molecule?
A: 100%

Q: And the Ka [4]?
A: 5.84 ×10⁵ /M

Q: For `CN1C(=O)C(=C(/C=C/c2ccccc2)Nc2ccccc2N)C(=O)N(C)C1=O`, which Activity (DC3F/ADR [1]) is on record?
A: 133%

Q: What about the Activity (DC3F/ADR [2]) of the same molecule?
A: 112%

Q: What about the Activity (DC3F/ADR [3]) of the same molecule?
A: 44%

Q: And the Ka [4]?
A: 2.7 ×10⁴ /M
